Results as given in ChEMBL document CHEMBL1122504, “Heterocyclic Quinones. 4. A new highly cytotoxic drug: 6,7-bis(1-aziridinyl)-5,8-quinazolinedione” (1983).
Values joined by “and” are separate entries in the source; they are usually repeats but may differ in a detail not shown here. Equal values may be shown once.

Key:
B16 [1] = assay: MST of treated animal over control when administered at a dose of 2.5 mg/kg intraperitoneally on Q01Dx01 treatment schedule in B16 melanocarcinoma cell lines; type: functional, Mus musculus; details: route intraperitoneal
Method in brief: (§1)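 B16 melanocarcinoma: C57Bl/6 mice implanted sc with cell suspension on day 0; single ip dose in 0.15 M NaCl saline given on day 1. Median survival time was recorded in days, with toxicity taken as survivors on day 5. T/C% = treated MST/control MST × 100; >125% is considered significant.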

B16 [2] = assay: MST of treated animal over control when administered at a dose of 5 mg/kg intraperitoneally on Q01Dx01 treatment schedule in B16 melanocarcinoma cell lines; type: functional, Mus musculus; details: route intraperitoneal; method in brief: as §1
B16 [3] = assay: Number of survivors of B16 melanocarcinoma cell line on day 5/ number of treated mice at a dose of 1 ip injection of 10 mg/kg on Q01Dx01 treatment schedule; 10/10; type: functional, Mus musculus; details: route intraperitoneal
B16 [4] = assay: Number of survivors of B16 melanocarcinoma cell line on day 5/ number of treated mice at a dose of 1 ip injection of 5 mg/kg on Q01Dx01 treatment schedule; 09/10; type: functional, Mus musculus; details: route intraperitoneal
L1210 [5] = assay: MST of treated animal over control when administered at a dose of 5 mg/kg intraperitoneally on Q01Dx05 treatment schedule in L1210 cell lines; type: functional, Mus musculus; details: route intraperitoneal
Method in brief: (§2)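 L1210 leukaemia: DBA/2 mice inoculated ip with 10^5 cells on day 0, with ip drug in 0.15 M NaCl saline on the stated schedule. The read-out was median survival time in days, with toxicity taken as survivors on day 5. T/C% = treated MST/control MST × 100; >125% is considered significant.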

L1210 [6] = assay: MST of treated animal over control when administered at a dose of 10 mg/kg intraperitoneally on Q01Dx02 treatment schedule in L1210 cell lines; type: functional, Mus musculus; details: route intraperitoneal; method in brief: as §2
L1210 [7] = assay: MST of treated animal over control when administered at a dose of 10 mg/kg intraperitoneally on Q01Dx05 treatment schedule in L1210 cell lines; type: functional, Mus musculus; details: route intraperitoneal; method in brief: as §2
L1210 [8] = assay: Median survival time of L1210 cell line after a dose of 10 mg/kg administered intraperitoneally on Q01Dx02 treatment schedule; type: functional, Mus musculus; details: route intraperitoneal; method in brief: as §2
L1210 [9] = assay: Number of survivors of L1210 cell line on day 5/ number of treated mice at a dose of 1 i.p. injection of 20 mg/kg on Q01Dx01 treatment schedule; 10/10; type: functional, Mus musculus; details: route intraperitoneal
L1210 [10] = assay: Number of survivors of L1210 cell line on day 5/ number of treated mice at a dose of 2 ip injection of 15 mg/kg on Q01Dx02 treatment schedule; 10/10; type: functional, Mus musculus; details: route intraperitoneal
L1210 [11] = assay: Number of survivors of L1210 cell line on day 5/ number of treated mice at a dose of 5ip injection of 10 mg/kg on Q01Dx05 treatment schedule; 10/10; type: functional, Mus musculus
P388 [12] = assay: Number of survivors of P388 lymphocytic leukemia cell line on day 5/ number of treated mice at a dose of 1 i.v. injection of 5 mg/kg on Q01Dx01 treatment schedule; 10/10; type: functional, Mus musculus; details: route intravenous
P388 [13] = assay: Number of survivors of P388 lymphocytic leukemia cell line on day 5/ number of treated mice at a dose of 7po injection of 15 mg/kg on Q01Dx07 treatment schedule; 10/10; type: functional, Mus musculus
P388 [14] = assay: MST of treated animal over control when administered at a dose of 10 mg/kg intraperitoneally on Q01Dx05 treatment schedule; type: functional, Mus musculus; details: route intraperitoneal
Method in brief: (§3)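 P388 leukaemia: DBA/2 mice inoculated with 10^6 cells on day 0; treatment began day 1 at the stated route and schedule. Drug was dissolved in 0.15 M NaCl saline. The read-out was median survival time (MST, days), with toxicity taken as survivors on day 5. T/C% = treated MST/control MST × 100; ≥125% is considered significant.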

P388 [15] = assay: MST of treated animal over control when administered at a dose of 10 mg/kg perorally on Q01Dx07 treatment schedule; type: functional, Mus musculus; details: route oral; method in brief: as §3
P388 [16] = assay: MST of treated animal over control when administered at a dose of 15 mg/kg intravenously on Q01Dx01 treatment schedule; type: functional, Mus musculus; details: route intravenous; method in brief: as §3
P388 [17] = assay: MST of treated animal over control when administered at a dose of 15 mg/kg perorally on Q01Dx07 treatment schedule; type: functional, Mus musculus; details: route oral; method in brief: as §3
P388 [18] = assay: MST of treated animal over control when administered at a dose of 2.5 mg/kg intraperitoneally on Q01Dx09 treatment schedule; type: functional, Mus musculus; details: route intraperitoneal; method in brief: as §3
P388 [19] = assay: MST of treated animal over control when administered at a dose of 2.5 mg/kg intravenously on Q01Dx01 treatment schedule; type: functional, Mus musculus; details: route intravenous; method in brief: as §3
P388 [20] = assay: MST of treated animal over control when administered at a dose of 20 mg/kg perorally on Q01Dx07 treatment schedule; type: functional, Mus musculus; details: route oral; method in brief: as §3
P388 [21] = assay: Median survival time of P388 lymphocytic leukemia cell line after a dose of 10 mg/kg administered intraperitoneally on Q04Dx03 treatment schedule; type: functional, Mus musculus; details: route intraperitoneal; method in brief: as §3
P388 [22] = assay: Median survival time of P388 lymphocytic leukemia cell line after a dose of 20 mg/kg administered intraperitoneally on Q01Dx01 treatment schedule; type: functional, Mus musculus; details: route intraperitoneal; method in brief: as §3
P388 [23] = assay: Median survival time of P388 lymphocytic leukemia cell line after a dose of 5 mg/kg administered intraperitoneally on Q01Dx09 treatment schedule; type: functional, Mus musculus; details: route intraperitoneal; method in brief: as §3
Sarcoma-180 [24] = assay: Median survival time of sarcoma 180 cell line after a dose of 10 mg/kg administered intraperitoneally on Q01Dx01 treatment schedule; type: functional, Mus musculus; details: route intraperitoneal
Method in brief: (§4)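 Sarcoma 180 was inoculated ip in Swiss mice (10^6 cells, day 0), and drug was given ip in 0.15 M NaCl saline. Median survival time was recorded in days; antitumor activity was expressed as treated MST over control MST ×100, significant above 125%.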

Sarcoma-180 [25] = assay: Median survival time of sarcoma 180 cell line after a dose of 20 mg/kg administered intraperitoneally on Q01Dx01 treatment schedule; type: functional, Mus musculus; details: route intraperitoneal; method in brief: as §4
Salmonella typhimurium [26] = assay: Mutagenesis test was performed at 0.3 uM concentration in Salmonella Typhimurium TA 98; type: functional, Salmonella enterica subsp. enterica serovar Typhimurium
Method in brief: (§5)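 Salmonella typhimurium his auxotrophs TA98 and TA100 were tested by liquid suspension without metabolic activation. Overnight Oxoid nutrient broth cultures were subcultured, grown 2 h, then exposed to drug for 5 h. Cells were washed, resuspended to A650 2.50, and plated in top agar (0.6% agar, 0.6% NaCl). His+ revertants per plate were counted after 48 h at 37 °C; values are means of three assays.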

Salmonella typhimurium [27] = assay: Mutagenesis test was performed at 0.7 uM concentration in Salmonella Typhimurium TA 100; type: functional, Salmonella enterica subsp. enterica serovar Typhimurium; method in brief: as §5
Salmonella typhimurium [28] = assay: Mutagenesis test was performed at 20 uM concentration in Salmonella Typhimurium TA 100; type: functional, Salmonella enterica subsp. enterica serovar Typhimurium; method in brief: as §5
Salmonella typhimurium [29] = assay: Mutagenesis test was performed at 40 uM concentration in Salmonella Typhimurium TA 98; type: functional, Salmonella enterica subsp. enterica serovar Typhimurium; method in brief: as §5
Sarcoma-180 [30] = assay: MST of treated animal over control when administered at a dose of 20 mg/kg intraperitoneally on Q01Dx01 treatment schedule in sarcoma 180 cell lines; type: functional, Mus musculus; details: route intraperitoneal
Method in brief: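 Sarcoma 180: Swiss mice inoculated ip with 10^6 cells on day 0, with single ip injection of drug in 0.15 M NaCl saline. Median survival time was recorded in days, with toxicity taken as survivors on day 5. T/C% = treated MST/control MST × 100; >125% is considered significant.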

O=C1C(N2CC2)=C(N2CC2)C(=O)c2ncncc21
T/C (B16 [1]): 121%
T/C (B16 [2]): 126%
Toxicity Survivors (B16 [3]): 10
Toxicity Survivors (B16 [4]): 9
T/C (L1210 [5]): 108%
T/C (L1210 [6]): 104%
T/C (L1210 [7]): 69%
MST (L1210 [8]): 9 days
Toxicity Survivors (L1210 [9]): 10
Toxicity Survivors (L1210 [10]): 10
Toxicity Survivors (L1210 [11]): 10
Toxicity Survivors (P388 [12]): 10
Toxicity Survivors (P388 [13]): 10
T/C (P388 [14]): 84%
T/C (P388 [15]): 100%
T/C (P388 [16]): 139% and 114%
T/C (P388 [17]): 100%
T/C (P388 [18]): 128%
T/C (P388 [19]): 103%
T/C (P388 [20]): 105%
MST (P388 [21]): 9.9 days
MST (P388 [22]): 9.5 days
MST (P388 [23]): 10.4 days
MST (Sarcoma-180 [24]): 18.3 days
MST (Sarcoma-180 [25]): 19 days
Revertants/plate (Salmonella typhimurium [26]): 84
Revertants/plate (Salmonella typhimurium [27]): 94
Revertants/plate (Salmonella typhimurium [28]): 108
Revertants/plate (Salmonella typhimurium [29]): 334
T/C (Sarcoma-180 [30]): 110%
